Test results reported in ChEMBL document CHEMBL1150163, “Steroidal glycosides from the leaves of Cestrum nocturnum” (2002).
Converted amounts (≈) assume the structure as drawn.

System: HSC-2
Test: Cytotoxicity against human HSC2 cells after 24 hrs by MTT assay
Type: functional
Conditions: HSC-2, 24 h, read-out: LD50 (the source's name)
Outline: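 HSC-2 oral squamous carcinoma cells grown as monolayers in DMEM with 10% heat-inactivated FBS, 37 °C, 5% CO2. Seeded at 6 × 10^3 cells/well, incubated 24 h, washed, then exposed to compounds for 24 h. MTT (0.2 mg/mL) for 4 h, DMSO lysis, absorbance at 540 nm. LD50 (50% reduction in viable cells) read from dose-response curve.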

Structure (SMILES)	CC50 [µg/mL]
CC(=O)C1=CC[C@H]2[C@@H]3CC=C4C[C@@H](O[C@@H]5O[C@H](CO)[C@H](O[C@@H]6O[C@H](CO)[C@@H](O)[C@H](O[C@@H]7OC[C@@H](O)[C@H](O)[C@H]7O)[C@H]6O[C@@H]6O[C@H](CO)[C@@H](O)[C@H](O[C@@H]7O[C@H](CO)[C@@H](O)[C@H](O)[C@H]7O)[C@H]6O)[C@H](O)[C@H]5O)[C@H](O)C[C@]4(C)[C@H]3CC[C@]12C	192 (≈ 173 µM)
CC(=O)[C@H]1[C@@H](OC(=O)CC[C@@H](C)CO[C@@H]2O[C@H](CO)[C@@H](O)[C@H](O)[C@H]2O)C[C@H]2[C@@H]3CC=C4C[C@@H](O[C@@H]5O[C@H](CO)[C@H](O[C@@H]6O[C@H](CO)[C@@H](O)[C@H](O[C@@H]7OC[C@@H](O)[C@H](O)[C@H]7O)[C@H]6O[C@@H]6O[C@H](CO)[C@@H](O)[C@H](O[C@@H]7O[C@H](CO)[C@@H](O)[C@H](O)[C@H]7O)[C@H]6O)[C@H](O)[C@H]5O)[C@H](O)C[C@]4(C)[C@H]3CC[C@@]21C	> 300
C[C@@H]1CC[C@@]2(OC1)O[C@H]1C[C@H]3[C@@H]4CC=C5C[C@@H](O[C@@H]6O[C@H](CO)[C@H](O[C@@H]7O[C@H](CO)[C@@H](O)[C@H](O[C@@H]8OC[C@@H](O)[C@H](O)[C@H]8O)[C@H]7O[C@@H]7O[C@H](CO)[C@@H](O)[C@H](O[C@@H]8O[C@H](CO)[C@@H](O)[C@H](O)[C@H]8O)[C@H]7O)[C@H](O)[C@H]6O)[C@H](O)C[C@]5(C)[C@H]4CC[C@]3(C)[C@H]1[C@@H]2C	2.7 (≈ 2.23 µM)
C[C@@H]1C(=O)O[C@H]2C[C@H]3[C@@H]4CC=C5C[C@@H](O[C@@H]6O[C@H](CO)[C@H](O[C@@H]7O[C@H](CO)[C@@H](O)[C@H](O[C@@H]8OC[C@@H](O)[C@H](O)[C@H]8O)[C@H]7O[C@@H]7O[C@H](CO)[C@@H](O)[C@H](O[C@@H]8O[C@H](CO)[C@@H](O)[C@H](O)[C@H]8O)[C@H]7O)[C@H](O)[C@H]6O)[C@H](O)C[C@]5(C)[C@H]4CC[C@]3(C)[C@H]21	> 300
CO[C@]1(CC[C@@H](C)CO[C@@H]2O[C@H](CO)[C@@H](O)[C@H](O)[C@H]2O)O[C@H]2C[C@H]3[C@@H]4CC=C5C[C@@H](O[C@@H]6O[C@H](CO)[C@H](O[C@@H]7O[C@H](CO)[C@@H](O)[C@H](O[C@@H]8OC[C@@H](O)[C@H](O)[C@H]8O)[C@H]7O[C@@H]7O[C@H](CO)[C@@H](O)[C@H](O[C@@H]8O[C@H](CO)[C@@H](O)[C@H](O)[C@H]8O)[C@H]7O)[C@H](O)[C@H]6O)[C@H](O)C[C@]5(C)[C@H]4CC[C@]3(C)[C@H]2[C@@H]1C	6.1 (≈ 4.34 µM)
CC1=C(CC[C@@H](C)CO[C@@H]2O[C@H](CO)[C@@H](O)[C@H](O)[C@H]2O)O[C@H]2C[C@H]3[C@@H]4CC=C5C[C@@H](O[C@@H]6O[C@H](CO)[C@H](O[C@@H]7O[C@H](CO)[C@@H](O)[C@H](O[C@@H]8OC[C@@H](O)[C@H](O)[C@H]8O)[C@H]7O[C@@H]7O[C@H](CO)[C@@H](O)[C@H](O[C@@H]8O[C@H](CO)[C@@H](O)[C@H](O)[C@H]8O)[C@H]7O)[C@H](O)[C@H]6O)[C@H](O)C[C@]5(C)[C@H]4CC[C@]3(C)[C@@H]12	> 300
C/C(C(=O)CC[C@@H](C)CO[C@@H]1O[C@H](CO)[C@@H](O)[C@H](O)[C@H]1O)=C1/C(=O)C[C@H]2[C@@H]3CC=C4C[C@@H](O[C@@H]5O[C@H](CO)[C@H](O[C@@H]6O[C@H](CO)[C@@H](O)[C@H](O[C@@H]7OC[C@@H](O)[C@H](O)[C@H]7O)[C@H]6O[C@@H]6O[C@H](CO)[C@@H](O)[C@H](O[C@@H]7O[C@H](CO)[C@@H](O)[C@H](O)[C@H]7O)[C@H]6O)[C@H](O)[C@H]5O)[C@H](O)C[C@]4(C)[C@H]3CC[C@]12C	281 (≈ 203 µM)
C/C(C(=O)CC[C@@H](C)CO[C@@H]1O[C@H](CO)[C@@H](O)[C@H](O)[C@H]1O)=C1/C(=O)C[C@H]2[C@@H]3CC=C4C[C@@H](O[C@@H]5O[C@H](CO)[C@H](O[C@@H]6O[C@H](CO)[C@@H](O)[C@H](O[C@@H]7OC[C@@H](O)[C@H](O)[C@H]7O)[C@H]6O[C@@H]6O[C@H](CO)[C@@H](O)[C@H](O)[C@H]6O)[C@H](O)[C@H]5O)[C@H](O)C[C@]4(C)[C@H]3CC[C@]12C	> 300
C[C@@H]1CC[C@@]2(OC1)O[C@H]1C[C@H]3[C@@H]4CC=C5C[C@@H](O[C@@H]6O[C@H](CO)[C@H](O[C@@H]7O[C@H](CO)[C@@H](O)[C@H](O[C@@H]8OC[C@@H](O)[C@H](O)[C@H]8O)[C@H]7O[C@@H]7O[C@H](CO)[C@@H](O)[C@H](O[C@@H]8O[C@H](CO)[C@@H](O)[C@H](O)[C@H]8O)[C@H]7O)[C@H](O)[C@H]6O)[C@H](O)C[C@]5(C)[C@H]4CC[C@]3(C)[C@@]1(O)[C@@H]2C	4.4 (≈ 3.59 µM)
C[C@H]1CO[C@]2(C[C@@H]1O[C@@H]1O[C@H](CO)[C@@H](O)[C@H](O)[C@H]1O)O[C@H]1C[C@H]3[C@@H]4CC=C5C[C@@H](O[C@@H]6O[C@H](CO)[C@H](O[C@@H]7O[C@H](CO)[C@@H](O)[C@H](O[C@@H]8OC[C@@H](O)[C@H](O)[C@H]8O)[C@H]7O[C@@H]7O[C@H](CO)[C@@H](O)[C@H](O[C@@H]8O[C@H](CO)[C@@H](O)[C@H](O)[C@H]8O)[C@H]7O)[C@H](O)[C@H]6O)[C@H](O)C[C@]5(C)[C@H]4CC[C@]3(C)[C@H]1[C@@H]2C	> 300
COc1cccc2c1C(=O)c1c(O)c3c(c(O)c1C2=O)C[C@@](O)(C(=O)CO)C[C@@H]3O[C@H]1C[C@H](N)[C@H](O)[C@H](C)O1 [DOXORUBICIN]	2.5 (≈ 4.6 µM)
